Measurements published in ChEMBL document CHEMBL4706586, “Structure-activity relationships for a series of (Bis(4-fluorophenyl)methyl)sulfinylethyl-aminopiperidines and -piperidine amines at the dopamine transporter: Bioisosteric replacement of the piperazine improves metabolic stability” (Eur J Med Chem, 2020).

Assays:
[1] = biological target: Sodium-dependent dopamine transporter (Rattus norvegicus, UniProt P23977); assay: Displacement of [3H]WIN35428 from DAT in Sprague-Dawley rat striatal membranes incubated for 120 mins by microbeta scintillation counting method; assay type: cell membranes, Striatum, Membrane
[2] = biological target: Sodium-dependent serotonin transporter (Rattus norvegicus, UniProt P31652); assay: Displacement of [3H]citalopram from SERT in Sprague-Dawley rat midbrain membranes incubated for 60 mins by microbeta scintillation counting method; assay type: cell membranes, Membrane
[3] = biological target: Sigma non-opioid intracellular receptor 1 (Cavia porcellus, UniProt Q60492); assay: Displacement of [3H](+)-pentazocine from sigma 1 receptor in guinea pig brain cortex membranes after 120 mins by scintillation counting analysis; assay type: cell membranes, Membrane
How it was run: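 Male guinea pig cortex membranes in 10 mM Tris-HCl/0.32 M sucrose pH 7.4, 5.0 mg/well original wet weight; [3H](+)-pentazocine 3 nM final; inhibitor serial dilutions in 30% DMSO vehicle, triplicate; 120 min at RT; nonspecific with 10 μM PRE084 or (+)-pentazocine.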

[4] = species: Rattus norvegicus; assay: Selectivity ratio of Ki for SERT in Sprague-Dawley rat midbrain membranes to Ki for DAT in Sprague-Dawley rat striatum membranes
[5] = Selectivity ratio of Ki for sigma 1 receptor in guinea pig brain cortex membranes to Ki for DAT in Sprague-Dawley rat striatum membranes; assay type: cell membranes
[6] = biological target: D(2) dopamine receptor (Homo sapiens, UniProt P14416); assay: Displacement of [3H]-N-methylspiperone from human D2L receptor expressed in HEK293 cell membranes measured after 60 mins by microbeta scintillation counting method; parameters: species or system Membrane
How it was run: (§1)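 Membranes from HEK293 cells stably expressing human D2LR, D3R or D4.4R; 20 μg/well protein (D2LR, D3R) or 30 μg/well (D4.4R); [3H]-N-methylspiperone 0.4 nM final; half-log dilutions in 30% DMSO, triplicate; 60 min RT; nonspecific 10 μM (+)-butaclamol.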

[7] = biological target: D(3) dopamine receptor (Homo sapiens, UniProt P35462); assay: Displacement of [3H]-N-methylspiperone from human D3 receptor expressed in HEK293 cell membranes measured after 60 mins by microbeta scintillation counting method; parameters: species or system Membrane; how it was run: as §1
[8] = biological target: T1, D(4) dopamine receptor (Homo sapiens, UniProt P21917); assay: Displacement of [3H]-N-methylspiperone from human D4.4 receptor expressed in HEK293 cell membranes measured after 60 mins by microbeta scintillation counting method; parameters: species or system Membrane; how it was run: as §1
T1 sequence (P21917 whole entry): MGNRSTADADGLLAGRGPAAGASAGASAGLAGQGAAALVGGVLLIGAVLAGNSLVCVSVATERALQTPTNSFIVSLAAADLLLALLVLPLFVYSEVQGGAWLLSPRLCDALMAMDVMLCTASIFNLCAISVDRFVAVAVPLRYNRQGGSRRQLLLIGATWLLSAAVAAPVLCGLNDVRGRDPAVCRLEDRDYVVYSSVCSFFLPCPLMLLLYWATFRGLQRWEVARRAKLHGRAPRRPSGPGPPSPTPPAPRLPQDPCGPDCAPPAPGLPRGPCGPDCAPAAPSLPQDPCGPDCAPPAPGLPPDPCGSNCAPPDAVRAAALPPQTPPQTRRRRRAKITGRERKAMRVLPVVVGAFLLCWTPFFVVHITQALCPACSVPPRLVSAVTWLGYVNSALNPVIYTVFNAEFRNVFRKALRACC

[9] = Displacement of [3H]-Nisoxetine from NET in Sprague-Dawley rat frontal cortex membrane after 180 mins by microbeta scintillation counting method; assay type: cell membranes
[10] = Metabolic stability in rat liver microsomes assessed as compound remaining at 10 uM incubated for 60 mins in presence of NADPH regenerating system by LC-MS/MS analysis; assay type: ADME, Microsome; settings: 1 h
[11] = Metabolic stability in rat liver microsomes assessed as compound remaining at 10 uM in presence of NADPH regenerating system by LC-MS/MS analysis; assay type: ADME, Microsome
[12] = Toxicity in Swiss Webster mouse assessed as stimulation of ambulatory activity by measuring total distance travelled at 1 to 30 mg/kg, ip measured every 5 mins for 2 hrs; assay type: organism-based; settings: in vivo, dose 1-30 mg/kg

Chain of Sodium-dependent serotonin transporter (P31652 whole entry): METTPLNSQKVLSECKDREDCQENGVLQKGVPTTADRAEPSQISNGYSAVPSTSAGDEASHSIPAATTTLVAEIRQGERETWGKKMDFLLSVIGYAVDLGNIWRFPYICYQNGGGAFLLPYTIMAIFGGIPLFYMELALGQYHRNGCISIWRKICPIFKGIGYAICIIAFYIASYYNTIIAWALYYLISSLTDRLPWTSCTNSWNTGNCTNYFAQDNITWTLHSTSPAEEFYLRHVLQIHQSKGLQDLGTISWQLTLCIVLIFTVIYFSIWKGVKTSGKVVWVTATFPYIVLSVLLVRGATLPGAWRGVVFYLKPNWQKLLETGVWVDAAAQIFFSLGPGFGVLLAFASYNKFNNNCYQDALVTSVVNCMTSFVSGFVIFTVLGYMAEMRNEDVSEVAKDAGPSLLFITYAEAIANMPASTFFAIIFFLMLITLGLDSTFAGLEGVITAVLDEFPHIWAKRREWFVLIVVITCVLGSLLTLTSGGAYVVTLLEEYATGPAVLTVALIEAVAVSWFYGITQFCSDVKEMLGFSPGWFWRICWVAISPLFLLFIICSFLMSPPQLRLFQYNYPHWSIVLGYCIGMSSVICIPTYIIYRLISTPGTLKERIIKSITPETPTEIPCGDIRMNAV
Chain of Sigma non-opioid intracellular receptor 1 (Q60492 whole entry): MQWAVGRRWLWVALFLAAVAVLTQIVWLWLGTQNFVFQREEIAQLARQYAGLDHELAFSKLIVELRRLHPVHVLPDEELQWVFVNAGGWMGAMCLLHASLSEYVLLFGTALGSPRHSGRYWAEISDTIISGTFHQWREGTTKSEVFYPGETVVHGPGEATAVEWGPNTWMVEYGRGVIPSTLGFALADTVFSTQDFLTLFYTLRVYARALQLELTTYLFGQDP
Chain of D(2) dopamine receptor (P14416 whole entry): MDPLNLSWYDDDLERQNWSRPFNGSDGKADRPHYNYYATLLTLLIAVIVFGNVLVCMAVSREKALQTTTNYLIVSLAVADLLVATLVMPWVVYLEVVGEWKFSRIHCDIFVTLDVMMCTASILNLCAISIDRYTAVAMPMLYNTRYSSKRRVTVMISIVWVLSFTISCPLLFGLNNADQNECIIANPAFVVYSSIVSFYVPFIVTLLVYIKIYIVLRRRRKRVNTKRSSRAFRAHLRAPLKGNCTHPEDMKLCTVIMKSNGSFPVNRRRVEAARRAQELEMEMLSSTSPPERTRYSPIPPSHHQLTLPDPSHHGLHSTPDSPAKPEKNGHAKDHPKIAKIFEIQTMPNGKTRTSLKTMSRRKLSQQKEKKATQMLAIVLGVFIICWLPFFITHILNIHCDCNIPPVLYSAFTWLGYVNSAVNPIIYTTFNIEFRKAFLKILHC
Chain of D(3) dopamine receptor (P35462 whole entry): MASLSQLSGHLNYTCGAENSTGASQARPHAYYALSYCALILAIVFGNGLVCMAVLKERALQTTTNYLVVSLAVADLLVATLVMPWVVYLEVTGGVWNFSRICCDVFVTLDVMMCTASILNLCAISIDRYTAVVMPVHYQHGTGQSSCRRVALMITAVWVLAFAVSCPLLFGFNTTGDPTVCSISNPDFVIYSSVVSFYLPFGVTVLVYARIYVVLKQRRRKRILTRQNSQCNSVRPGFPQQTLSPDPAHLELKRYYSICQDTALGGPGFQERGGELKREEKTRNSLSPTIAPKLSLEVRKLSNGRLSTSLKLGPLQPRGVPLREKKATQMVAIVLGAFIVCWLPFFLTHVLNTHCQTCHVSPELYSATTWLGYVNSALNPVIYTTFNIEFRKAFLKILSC
Chain of Sodium-dependent dopamine transporter (P23977 whole entry): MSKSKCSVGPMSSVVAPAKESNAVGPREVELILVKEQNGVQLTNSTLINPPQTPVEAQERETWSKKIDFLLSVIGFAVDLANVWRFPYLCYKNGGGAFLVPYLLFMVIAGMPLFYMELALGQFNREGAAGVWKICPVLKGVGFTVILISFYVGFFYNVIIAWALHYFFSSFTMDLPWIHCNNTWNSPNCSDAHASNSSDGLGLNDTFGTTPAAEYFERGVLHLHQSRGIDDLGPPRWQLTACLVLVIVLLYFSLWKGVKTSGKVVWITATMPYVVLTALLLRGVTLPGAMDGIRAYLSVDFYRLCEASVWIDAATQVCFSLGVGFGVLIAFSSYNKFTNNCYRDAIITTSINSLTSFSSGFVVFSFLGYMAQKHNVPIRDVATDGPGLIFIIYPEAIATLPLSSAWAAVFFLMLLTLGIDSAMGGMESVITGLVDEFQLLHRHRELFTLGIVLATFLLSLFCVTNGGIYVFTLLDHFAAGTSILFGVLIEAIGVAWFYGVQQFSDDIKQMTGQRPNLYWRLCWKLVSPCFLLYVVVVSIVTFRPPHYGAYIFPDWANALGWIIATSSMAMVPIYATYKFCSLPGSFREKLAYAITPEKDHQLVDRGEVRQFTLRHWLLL

Row | Structure (SMILES) | Ki [1] [nM] | Ki [2] [nM] | Ki [3] [nM] | Ratio Ki [4] | Ratio Ki [5] | Ki [6] [nM] | Ki [7] [nM] | Ki [8] [nM] | Ki [9] [nM] | Stabilty [10] [%] | Stabilty [11] [%] | Activity [12] [cm]
1 | CN(CCSC(c1ccc(F)cc1)c1ccc(F)cc1)C1CCN(C(=O)c2ccccc2F)CC1 | 222 | 992 | 5.87 | 4.47 | 0.03 |  |  |  |  |  |  | 
2 | Fc1ccc(C(SCCN2CCC(NCc3ccc(C(F)(F)F)cc3)CC2)c2ccc(F)cc2)cc1 |  |  | 162 |  |  |  |  |  |  |  |  | 
3 | NC(=O)C[S@@+]([O-])C(c1ccc(F)cc1)c1ccc(F)cc1 | 4830 | 38900 | > 100000 | 8.05 | > 21 |  |  |  |  |  |  | 
4 | O=C(c1cc2ccccc2o1)N1CCC(NCCSC(c2ccc(F)cc2)c2ccc(F)cc2)CC1 |  |  | 304 |  |  |  |  |  |  |  |  | 
5 | O=C(c1ccccc1)N1CCC(NCCSC(c2ccc(F)cc2)c2ccc(F)cc2)CC1 | 4.51 | 283 | 2.03 | 62.8 | 0.45 | 2900 | 2510 | 4110 | 920 | 7 | 100 | 
6 | Fc1ccc(C(SCCNC2CCN(Cc3cc4ccccc4[nH]3)CC2)c2ccc(F)cc2)cc1 |  |  | 205 |  |  |  |  |  |  |  |  | 
7 | O=C(c1ccc(F)cc1)N1CCC(NCC[S+]([O-])C(c2ccc(F)cc2)c2ccc(F)cc2)CC1 (configuration not stated) |  |  | 1440 | 60.1 | 18.7 | 156000 | 28200 | > 100000 | 23000 | 79 | 100 | < 3000
8 | CC(C)N(CCSC(c1ccc(F)cc1)c1ccc(F)cc1)C1CCN(C(=O)c2ccccc2F)CC1 | 1530 | 16300 | 126 | 10.7 | 0.08 |  |  |  |  |  |  | 
9 | OC(CNC1CCN(CCSC(c2ccc(F)cc2)c2ccc(F)cc2)CC1)Cc1ccccc1 (configuration not stated) |  |  | 88 | 1.4 | 1.84 | 2270 | 701 | 2670 |  | 69 | 100 | 
10 | NC(=O)C[S+]([O-])C(c1ccccc1)c1ccccc1 (racemic) [MODAFINIL] |  |  |  |  |  | > 100000 | 39000 | > 100000 |  |  |  | 
11 | [O-][S+](CCN1CCN(CC(O)Cc2ccccc2)CC1)C(c1ccc(F)cc1)c1ccc(F)cc1 (configuration not stated) | 2.6 | 12700 | 41.6 |  |  |  |  |  |  |  |  | 
12 | NC(=O)C[S@+]([O-])C(c1ccc(F)cc1)c1ccc(F)cc1 | 2970 | 15000 | > 100000 | 5.05 | > 34 |  |  |  |  |  |  | 
13 | CC(C)(C)C(=O)N1CCC(NCC[S+]([O-])C(c2ccc(F)cc2)c2ccc(F)cc2)CC1 (configuration not stated) |  |  | 11200 | 3.14 | 1.1 |  |  |  |  |  |  | 
14 | O=C(c1ccc(F)cc1)N1CCC(NCCSC(c2ccc(F)cc2)c2ccc(F)cc2)CC1 | 7.04 |  | 32.1 | 69.5 | 4.59 | 8830 | 5230 | 9020 | 258 | 24 | 100 | 
15 | Fc1ccc(C(SCCNC2CCN(Cc3ccc(C(F)(F)F)cc3)CC2)c2ccc(F)cc2)cc1 |  |  | 186 |  |  |  |  |  |  |  |  | 
16 | O=C(c1ccccc1)N1CCC(NCC[S+]([O-])C(c2ccc(F)cc2)c2ccc(F)cc2)CC1 (configuration not stated) |  |  | 585 |  |  |  |  |  |  |  |  | 
17 | OC(Cc1ccccc1)CN1CCC(NCCSC(c2ccc(F)cc2)c2ccc(F)cc2)CC1 (configuration not stated) | 31.4 |  | 309 |  |  | 4020 | 691 | 2200 | 585 | 74 | 100 | 
18 | Fc1ccc(C(SCCN2CCC(NCc3ccc(Cl)cc3)CC2)c2ccc(F)cc2)cc1 |  |  | 62.4 | 4.59 | 0.72 |  |  |  |  |  |  | 
19 | Fc1ccc(CN2CCC(NCCSC(c3ccc(F)cc3)c3ccc(F)cc3)CC2)cc1 |  |  | 13.3 | 10.9 | 0.52 | 2920 | 911 | 980 |  | 70 | 100 | 
20 | CC(C)(C)C(=O)N1CCC(NCCSC(c2ccc(F)cc2)c2ccc(F)cc2)CC1 |  |  | 163 |  |  | 6070 | 3420 | 11900 |  |  |  | 
21 | Fc1ccc(C(SCCN2CCC(NCc3ccccc3)CC2)c2ccc(F)cc2)cc1 |  |  | 60.9 | 3.06 | 0.56 |  |  |  |  |  |  | 

Row | Structure (SMILES) | Ki [1] [nM] | Ki [2] [nM] | Ki [3] [nM] | Ratio Ki [4] | Ratio Ki [5] | Ki [6] [nM] | Ki [7] [nM] | Ki [8] [nM] | Ki [9] [nM] | Stabilty [10] [%] | Stabilty [11] [%] | Activity [12] [cm]
22 | O=C(c1ccc(F)cc1F)N1CCC(NCC[S+]([O-])C(c2ccc(F)cc2)c2ccc(F)cc2)CC1 (configuration not stated) | 564 | 4610 | 171 | 8.17 | 0.3 |  |  |  |  |  |  | 
23 | O=C(C1CC1)N1CCC(NCCSC(c2ccc(F)cc2)c2ccc(F)cc2)CC1 |  |  | 46.4 | 5.67 | 0.26 |  |  |  |  |  |  | 
24 | [O-][S+](CCNC1CCN(CC(O)Cc2ccccc2)CC1)C(c1ccc(F)cc1)c1ccc(F)cc1 (configuration not stated) |  |  | 351 | 6.53 | 3.82 | 6610 | 5500 |  |  | 22 | 100 | 
25 | CC(C)(C)CN1CCC(NCCSC(c2ccc(F)cc2)c2ccc(F)cc2)CC1 |  |  | 315 | 3.39 | 1.13 |  |  |  |  |  |  | 
26 | CC(O)CN1CCN(CCSC(c2ccc(F)cc2)c2ccc(F)cc2)CC1 (configuration not stated) | 37.8 | 6800 | 2.24 |  |  |  |  |  |  |  |  | 
27 | CN(CCSC(c1ccc(F)cc1)c1ccc(F)cc1)C1CCN(C(=O)c2ccc(F)cc2)CC1 | 190 | 2440 | 7.11 | 12.8 | 0.04 |  |  |  |  |  |  | 
28 | CC(O)CN1CCN(CC[S+]([O-])C(c2ccc(F)cc2)c2ccc(F)cc2)CC1 (configuration not stated) |  | 97800 | 454 |  |  |  |  |  | > 100000 |  |  | 
29 | Fc1ccc(C(SCCNC2CCN(Cc3ccc(Cl)cc3)CC2)c2ccc(F)cc2)cc1 |  |  | 45.5 | 9.04 | 1.15 |  |  |  |  |  |  | 
30 | O=C(c1ccccc1F)N1CCC(NCCSC(c2ccc(F)cc2)c2ccc(F)cc2)CC1 | 46.1 | 351 | 3.57 | 7.61 | 0.08 |  |  |  |  |  |  | 
31 | CN(CC[S+]([O-])C(c1ccc(F)cc1)c1ccc(F)cc1)C1CCN(C(=O)c2ccccc2F)CC1 (configuration not stated) | 7380 | 251000 | 516 | 34 | 0.07 |  |  |  |  |  |  | 
32 | NC(=O)C[S+]([O-])C(c1ccc(F)cc1)c1ccc(F)cc1 (racemic) | 4090 | 48700 | > 100000 | 11.9 | > 24 |  |  |  |  |  |  | 
33 | Fc1ccc(C(SCCNC2CCN(CCc3ccccc3)CC2)c2ccc(F)cc2)cc1 |  |  | 57.7 | 4.57 | 1.83 |  |  |  |  |  |  | 
34 | Fc1ccc(CNC2CCN(CCSC(c3ccc(F)cc3)c3ccc(F)cc3)CC2)cc1 |  |  | 41.4 | 4.79 | 0.74 |  |  |  |  |  |  | 
35 | Fc1ccc(C(SCCNC2CCN(Cc3ccccc3)CC2)c2ccc(F)cc2)cc1 |  |  | 3.81 | 12.4 | 0.12 |  |  |  |  |  |  | 
36 | CC(C)(C)CN1CCC(NCC[S+]([O-])C(c2ccc(F)cc2)c2ccc(F)cc2)CC1 (configuration not stated) |  |  | 542 | 16.2 | 1.26 |  |  |  |  |  |  | 
37 | Fc1ccc(C(SCCNC2CCN(Cc3cc4ccccc4o3)CC2)c2ccc(F)cc2)cc1 | 120 | 695 | 205 | 5.79 | 1.71 |  |  |  |  |  |  | 
38 | O=C(c1cc2ccccc2[nH]1)N1CCC(NCCSC(c2ccc(F)cc2)c2ccc(F)cc2)CC1 | 177 |  | 1130 |  |  |  |  |  |  |  |  | 
39 | Fc1ccc(C(SCCNC2CCN(CC3CC3)CC2)c2ccc(F)cc2)cc1 |  |  | 269 | 3.93 | 0.66 |  |  |  |  |  |  | 
40 | O=C(c1ccccc1F)N1CCC(NCC[S+]([O-])C(c2ccc(F)cc2)c2ccc(F)cc2)CC1 (configuration not stated) | 604 | 14200 | 1310 | 23.5 | 2.16 |  |  |  |  |  |  | 
41 | CC(O)CN1[C@H](C)CN(CCSC(c2ccc(F)cc2)c2ccc(F)cc2)C[C@@H]1C (some centres not stated) |  |  |  | 641 | 0.243 | 11900 | 1470 |  |  |  |  | 
